From ChEMBL document CHEMBL4665634, “Inhibiting Aβ toxicity in Alzheimer's disease by a pyridine amine derivative” (Eur J Med Chem, 2019)
Active and inactive are the calls of the source. The calls are words filed in the database; no cut-off is given here.

Columns and labels:
Caenorhabditis elegans [1] = assay: Upregulation of hsp-60 mRNA expression in Caenorhabditis elegans CL4176 at 50 uM by qRT-PCR analysis relative to control; assay type: functional
Procedure, shortened: (§1)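 CL4176 worms treated with compound at 25 °C for 48 h (50, 100 µM for amy-1). RNA extracted with Trizol, cDNA made, EvaGreen qRT-PCR run for 40 cycles (95 °C 5 s, 60 °C 5 s). Normalized to ama-1 by the 2^−ΔΔCt method. Three independent preparations, samples in triplicate.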

[2] = biological target: T1, Amyloid-beta precursor protein (Homo sapiens, UniProt P05067); assay: Inhibition of self-induced amyloid beta (1 to 42) (unknown origin) aggregation assessed as decrease in negative band ellipticity and shift around 230 nm resulting in inhibition of beta-sheets formation at 80 uM incubated for 24 hrs by circular dichroism spectroscopy
T1 sequence (P05067 whole entry): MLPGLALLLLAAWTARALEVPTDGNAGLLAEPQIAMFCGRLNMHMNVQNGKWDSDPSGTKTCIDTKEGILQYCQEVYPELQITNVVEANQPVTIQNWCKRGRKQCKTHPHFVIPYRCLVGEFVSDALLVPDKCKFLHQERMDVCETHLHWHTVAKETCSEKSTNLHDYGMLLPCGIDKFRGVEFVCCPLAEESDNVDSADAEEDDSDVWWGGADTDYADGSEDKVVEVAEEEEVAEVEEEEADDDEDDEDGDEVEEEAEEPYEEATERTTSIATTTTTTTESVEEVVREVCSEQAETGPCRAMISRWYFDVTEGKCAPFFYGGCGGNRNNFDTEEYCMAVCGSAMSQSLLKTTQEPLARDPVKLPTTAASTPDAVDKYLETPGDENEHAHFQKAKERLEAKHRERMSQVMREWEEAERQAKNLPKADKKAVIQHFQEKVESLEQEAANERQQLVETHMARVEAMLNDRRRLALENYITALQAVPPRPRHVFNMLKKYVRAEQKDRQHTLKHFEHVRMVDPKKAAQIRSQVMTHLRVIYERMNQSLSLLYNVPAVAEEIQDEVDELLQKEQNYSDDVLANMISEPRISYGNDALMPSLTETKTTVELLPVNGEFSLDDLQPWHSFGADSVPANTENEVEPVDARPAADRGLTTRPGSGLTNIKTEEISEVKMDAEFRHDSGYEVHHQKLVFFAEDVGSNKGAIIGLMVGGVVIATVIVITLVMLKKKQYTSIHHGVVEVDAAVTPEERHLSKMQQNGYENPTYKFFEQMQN
Procedure, shortened: (§2)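 CD spectra taken on Aβ42 (40 µM). Metal ion (ZnCl2 or CuCl2, 40 µM) was preincubated 5 min at room temperature where present, then compound (80 µM) was added and incubated at 37 °C for 24 h. Spectra recorded 190–270 nm in a 1.0 cm quartz cell, bandwidth 0.1 nm, response time 10 s.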

Caenorhabditis elegans [3] = assay: Effect on ace-1 mRNA expression in Caenorhabditis elegans CL4176; assay type: functional
[4] = Inhibition of Zn2+ induced amyloid beta (1 to 40) aggregation assessed as reduction in fluorescence intensity at 20 uM preincubated for 5 mins in presence of ZnCl2 followed by compound addition addition and incubated for 24 hrs by Thioflavin T based fluorometric assay
Procedure, shortened: (§3)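 Aβ40 (20 µM) preincubated with CuCl2 or ZnCl2 (20 µM) for 5 min at room temperature. Compound (20 µM) added, incubated 37 °C for 24 h. ThT (5 µM) added, fluorescence read at ex 450/em 485 nm. Mean ± S.D. of at least three independent experiments.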

[5] = biological target: T1, Amyloid-beta precursor protein; assay: Inhibition of amyloid beta (1 to 42)-induced paralysis in transgenic Caenorhabditis elegans CL4176 expressing human amyloid beta (1 to 42) assessed as paralyzed worms at 200 uM treated for 49 hrs at 25 degreeC by microscopic analysis (reference value: 87 %); design: scale not given: the % may be the effect or the level left
Caenorhabditis elegans [6] = assay: Inhibition of AChE in Caenorhabditis elegans CL4176 assessed as enzyme activity at 25 uM after 48 hrs by DTNB reagent based colorimetric analysis (reference value: 272.49 +/- 14.6 units/L)
Procedure, shortened: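 Transgenic CL4176 worms kept on NGM plates with compound (0, 25, 50, 100 µM) at 25 °C for 48 h. Lysates made by sonication in 0.1 M phosphate buffer pH 7.4 and centrifuged at 13000 rpm for 5 min. AChE activity in the supernatant was measured with a kit, read as absorbance at 412 nm, given in Units/L normalized to protein concentration, mean ± S.D.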

[7] = biological target: T1, Amyloid-beta precursor protein; assay: Inhibition of amyloid beta (1 to 42)-induced paralysis in transgenic Caenorhabditis elegans GMC101 L3 expressing human amyloid beta (1 to 42) assessed as reduction in fluorescence intensity at 100 uM incubated for 2 days by fluorescence based confocal microscopic analysis relative to control; conditions: time 2.0 day
Procedure, shortened: (§4)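 GMC101 L3 worms kept on compound plates (50, 100 µM) at 25 °C for 2 days, mounted on 2% agarose pads. GFP imaged by confocal microscopy at ex 488/em 500–530 nm and intensity quantified. Two experiments, 15 worms per group.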

[8] = biological target: T1, Amyloid-beta precursor protein; assay: Inhibition of amyloid beta (1 to 42)-induced paralysis in transgenic Caenorhabditis elegans CL4176 expressing human amyloid beta (1 to 42) assessed as paralyzed worms at 100 uM treated for 49 hrs at 25 degreeC by microscopic analysis (reference value: 87 %); design: scale not given: the % may be the effect or the level left
[9] = biological target: T1, Amyloid-beta precursor protein; assay: Inhibition of amyloid beta (1 to 42)-induced paralysis in transgenic Caenorhabditis elegans GMC101 L3 expressing human amyloid beta (1 to 42) assessed as reduction in fluorescence intensity at 50 uM incubated for 2 days by fluorescence based confocal microscopic analysis relative to control; conditions: time 2.0 day; procedure, shortened: as §4
Caenorhabditis elegans [10] = assay: Upregulation of hsf-1 mRNA expression in Caenorhabditis elegans CL4176 at 50 uM by qRT-PCR analysis relative to control; assay type: functional; procedure, shortened: as §1
[11] = biological target: T1, Amyloid-beta precursor protein; assay: Inhibition of self-induced amyloid beta (1 to 42) (unknown origin) aggregation assessed as decrease in negative band ellipticity and shift around 230 nm resulting in modulation of amyloid beta (1 to 42) conformation at 80 uM incubated for 24 hrs by circular dichroism spectroscopy; procedure, shortened: as §2
Caenorhabditis elegans [12] = assay: Induction of HSP expression in Caenorhabditis elegans; assay type: functional
[13] = Inhibition of Cu2+ induced amyloid beta (1 to 40) aggregation assessed as reduction in fluorescence intensity at 20 uM preincubated for 5 mins in presence of CuCl2 followed by compound addition addition and incubated for 24 hrs by Thioflavin T based fluorometric assay; procedure, shortened: as §3
[14] = Disaggregation of Cu2+ induced fibrils of amyloid beta (1 to 40) assessed as appearance of small soluble fragments at 0.1 to 100 uM incubated for 24 hrs uranyl acetate staining-based by TEM analysis; conditions: dose microM 0.1-100, time 24.0 hrs
[15] = Solubility of the compound in water; assay type: physicochemical
Caenorhabditis elegans [16] = assay: Effect on sod-3 mRNA expression in Caenorhabditis elegans CL4176 at 50 uM by qRT-PCR analysis; assay type: functional
Procedure, shortened: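 CL4176 qRT-PCR of skn-1 or sod-3. RNA extracted with Trizol, EvaGreen qRT-PCR run for 40 cycles (95 °C 5 s, 60 °C 5 s). Normalized to ama-1 by the 2^−ΔΔCt method. Three independent RNA/cDNA preparations, run in triplicate.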

[17] = biological target: T1, Amyloid-beta precursor protein; assay: Inhibition of amyloid beta (1 to 42)-induced paralysis in transgenic Caenorhabditis elegans GMC101 expressing human amyloid beta (1 to 42) assessed as paralyzed worms at 200 uM measured after 92 hrs by microscopic analysis relative to control; design: scale not given: the % may be the effect or the level left
Caenorhabditis elegans [18] = assay: Antioxidant activity in Caenorhabditis elegans CL4176 assessed as effect on juglone-induced ROS level by measuring relative fluorescence intensity at 100 uM and 15 to 25 degreeC after 48 hrs by H2DCF-DA probe based fluorescence assay ( Rvb = 74.23 %); assay type: functional
[19] = Inhibition of Zn2+ induced amyloid beta (1 to 42) aggregation assessed as reduction in fibril formation incubated for 24 hrs in presence of Zn2+ by Thioflavin T based fluorometric assay
Procedure, shortened: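 Aβ42 (20 µM) mixed with compound (0.1–100 µM), with or without Zn2+ (20 µM), in Tris-HCl pH 7.4, incubated at 37 °C for 24 h. ThT (5 µM) added, fluorescence read at ex 450/em 485 nm.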

Mus musculus = assay: Cognitive enhancing effect in APP/PS1 double mutant-transgenic C57BL/6 mouse model assessed as effect on escape latency time at 1 mg/kg, iv measured on day 5 by Morris water maze test (reference value: 50.08 +/- 17.95 sec); assay type: functional; conditions: time 5 day
[20] = biological target: T1, Amyloid-beta precursor protein; assay: Inhibition of amyloid beta (1 to 42)-induced paralysis in transgenic Caenorhabditis elegans CL4176 expressing human amyloid beta (1 to 42) assessed as paralyzed worms at 50 uM treated for 49 hrs at 25 degreeC by microscopic analysis (reference value: 87 %); design: scale not given: the % may be the effect or the level left
[21] = biological target: T1, Amyloid-beta precursor protein; assay: Inhibition of amyloid beta (1 to 42)-induced paralysis in transgenic Caenorhabditis elegans GMC101 expressing human amyloid beta (1 to 42) assessed as paralyzed worms at 50 uM measured after 92 hrs by microscopic analysis relative to control; design: scale not given: the % may be the effect or the level left

Compound: Oc1cc(CN(Cc2ccccn2)Cc2ccccn2)cc(C[P+](c2ccccc2)(c2ccccc2)c2ccccc2)c1.[Br-]
- fold change (FC) (Caenorhabditis elegans [1]): 1.59
- inhibition [2]: Active
- Activity (Caenorhabditis elegans [3]): inactive
- inhibition [4]: Active
- Activity [5]: 35%
- Activity (Caenorhabditis elegans [6]): 248 U/L
- inhibition [7]: 20%
- Activity [8]: 66%
- inhibition [9]: 43%
- fold change (FC) (Caenorhabditis elegans [10]): 1.55
- inhibition [11]: Active
- Activity (Caenorhabditis elegans [12]): Active
- inhibition [13]: Active
- Activity [14]: Active
- solubility [15]: Insoluble
- Activity (Caenorhabditis elegans [16]): inactive
- Activity [17]: 35%
- Activity (Caenorhabditis elegans [18]): 28.14%
- IC50 [19]: 27.4 µM
- inhibition [19]: Dose-dependent effect
- Time (Mus musculus): 34.25 s
- Activity [20]: 74%
- Activity [21]: 74%
